The record followed here is ChEMBL document CHEMBL1212925, “Replacement of imidazolyl by pyridyl in biphenylmethylenes results in selective CYP17 and dual CYP17/CYP11B1 inhibitors for the treatment of prostate cancer” (J Med Chem, 2010).

Assay [1] has as its target T1, Cytochrome P450 11B2, mitochondrial (Homo sapiens, UniProt P19099).
T1 sequence (P19099 whole entry): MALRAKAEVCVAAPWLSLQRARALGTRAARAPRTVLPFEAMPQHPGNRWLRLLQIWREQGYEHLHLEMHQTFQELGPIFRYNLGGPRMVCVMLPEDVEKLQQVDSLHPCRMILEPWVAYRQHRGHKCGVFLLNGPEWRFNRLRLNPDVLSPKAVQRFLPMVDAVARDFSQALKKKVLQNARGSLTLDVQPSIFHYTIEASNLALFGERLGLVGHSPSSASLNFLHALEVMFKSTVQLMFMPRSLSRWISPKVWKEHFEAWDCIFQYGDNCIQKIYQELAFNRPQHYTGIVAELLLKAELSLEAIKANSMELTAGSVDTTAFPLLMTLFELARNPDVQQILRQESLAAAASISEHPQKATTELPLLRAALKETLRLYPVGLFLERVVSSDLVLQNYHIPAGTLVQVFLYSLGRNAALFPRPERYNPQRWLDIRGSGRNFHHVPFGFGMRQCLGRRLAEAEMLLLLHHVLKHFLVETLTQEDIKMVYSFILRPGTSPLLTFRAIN
In words: Inhibition of human CYP11B2 expressed in hamster fibroblast. The procedure, abridged: (§1)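 V79 MZh hamster fibroblasts expressing human CYP11B1 or CYP11B2 incubated with [14C]11-deoxycorticosterone substrate at 100 nM and inhibitor at varied concentrations. Product formation monitored by HPTLC with phosphoimager. IC50 from mean of at least three tests; SD within 5%.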

Assay [2] addresses T2, Cytochrome P450 11B1, mitochondrial (Homo sapiens, UniProt P15538).
T2 sequence (P15538 whole entry): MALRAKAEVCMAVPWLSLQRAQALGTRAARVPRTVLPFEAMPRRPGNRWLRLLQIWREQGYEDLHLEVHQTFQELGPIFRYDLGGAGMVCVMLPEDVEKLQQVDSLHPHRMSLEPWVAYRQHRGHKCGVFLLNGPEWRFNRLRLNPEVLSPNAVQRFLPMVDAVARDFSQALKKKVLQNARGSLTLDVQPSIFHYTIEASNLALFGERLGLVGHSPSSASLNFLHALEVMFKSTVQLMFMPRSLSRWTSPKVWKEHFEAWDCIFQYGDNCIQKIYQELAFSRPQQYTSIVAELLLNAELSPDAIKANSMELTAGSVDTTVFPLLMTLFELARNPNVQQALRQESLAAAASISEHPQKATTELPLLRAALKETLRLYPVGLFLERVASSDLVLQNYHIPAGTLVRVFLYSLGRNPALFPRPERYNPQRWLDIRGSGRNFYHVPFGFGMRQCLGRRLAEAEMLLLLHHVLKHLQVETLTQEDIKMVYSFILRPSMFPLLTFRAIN
In words: Inhibition of human CYP11B1 expressed in hamster fibroblast. In short, it runs like this: as §1

A further assay deals with T3, Aromatase (Homo sapiens, UniProt P11511).
T3 sequence (P11511 whole entry): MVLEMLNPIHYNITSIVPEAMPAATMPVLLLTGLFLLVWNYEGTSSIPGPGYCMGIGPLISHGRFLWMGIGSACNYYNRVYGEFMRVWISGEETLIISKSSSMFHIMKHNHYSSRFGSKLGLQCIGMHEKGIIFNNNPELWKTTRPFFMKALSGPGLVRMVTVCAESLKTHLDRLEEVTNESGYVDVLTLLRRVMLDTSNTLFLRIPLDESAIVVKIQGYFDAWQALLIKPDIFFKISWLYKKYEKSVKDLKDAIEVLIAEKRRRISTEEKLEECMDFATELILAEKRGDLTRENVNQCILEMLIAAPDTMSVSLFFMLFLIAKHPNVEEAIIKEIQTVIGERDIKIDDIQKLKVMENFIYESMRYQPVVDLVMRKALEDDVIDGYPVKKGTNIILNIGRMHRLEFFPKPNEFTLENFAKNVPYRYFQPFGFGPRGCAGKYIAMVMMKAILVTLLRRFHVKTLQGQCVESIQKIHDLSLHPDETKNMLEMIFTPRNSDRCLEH
In words: Inhibition of human placental CYP19. In short, it runs like this:
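Human placental microsomes with [1β-3H]androstenedione substrate at 500 nM, run in vitro. IC50 values are means of at least three tests; SD within 5%.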

The target of assay [3] is T4, Steroid 17-alpha-hydroxylase/17,20 lyase (Homo sapiens, UniProt P05093).
T4 sequence (P05093 whole entry): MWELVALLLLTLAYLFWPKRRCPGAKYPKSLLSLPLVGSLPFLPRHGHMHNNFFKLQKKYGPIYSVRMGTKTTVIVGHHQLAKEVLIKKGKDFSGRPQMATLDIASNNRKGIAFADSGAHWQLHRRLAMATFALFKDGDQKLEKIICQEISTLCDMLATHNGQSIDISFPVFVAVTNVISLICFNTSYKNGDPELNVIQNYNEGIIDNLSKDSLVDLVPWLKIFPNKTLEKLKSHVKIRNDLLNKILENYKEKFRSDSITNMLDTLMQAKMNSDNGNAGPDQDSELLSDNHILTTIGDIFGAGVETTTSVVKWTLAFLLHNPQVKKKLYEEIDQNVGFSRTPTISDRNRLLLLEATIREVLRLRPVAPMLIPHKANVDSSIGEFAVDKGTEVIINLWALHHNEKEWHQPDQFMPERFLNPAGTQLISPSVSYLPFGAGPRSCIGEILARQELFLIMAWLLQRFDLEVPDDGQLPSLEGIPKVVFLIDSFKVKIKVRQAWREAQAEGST
In words: Inhibition of human CYP17 expressed in Escherichia coli. The procedure, abridged: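 Enzyme source: 50 000 sediment of homogenized E. coli co-expressing human CYP17 and NADPH-P450 reductase. Substrate and product separated by HPLC with UV detection.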

In the next assay the target is Cytochrome P450 3A4 (Homo sapiens, UniProt P08684). Nature of the assay: Inhibition of recombinant CYP3A4 expressed in baculovirus-infected insect microsome. It counts as ADME.
Sequence of Cytochrome P450 3A4 (P08684 whole entry): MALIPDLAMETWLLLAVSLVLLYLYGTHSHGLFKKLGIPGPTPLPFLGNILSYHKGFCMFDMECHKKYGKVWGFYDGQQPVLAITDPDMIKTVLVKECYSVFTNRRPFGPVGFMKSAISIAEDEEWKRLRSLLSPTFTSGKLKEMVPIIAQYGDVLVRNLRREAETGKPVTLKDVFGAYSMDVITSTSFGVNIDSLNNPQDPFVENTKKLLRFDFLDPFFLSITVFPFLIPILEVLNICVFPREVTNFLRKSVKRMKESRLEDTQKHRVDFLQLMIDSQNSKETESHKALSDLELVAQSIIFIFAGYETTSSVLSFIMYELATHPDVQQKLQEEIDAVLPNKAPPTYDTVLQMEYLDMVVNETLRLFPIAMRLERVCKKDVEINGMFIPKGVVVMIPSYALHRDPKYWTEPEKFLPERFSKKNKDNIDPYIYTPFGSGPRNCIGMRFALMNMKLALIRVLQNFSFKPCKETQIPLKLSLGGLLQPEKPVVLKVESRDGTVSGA

Turning to `Oc1ccc(-c2ccc(Cc3ccncc3)cc2)cc1F`, the IC50 (commonly the midpoint of a concentration-inhibition curve) came to 0.21 µM in assay [1], 0.85 µM in assay [2] and 2.69 µM at Aromatase.

For `Nc1ccc(-c2ccc(Cc3ccncc3)cc2)cc1N`, the values for the IC50 (in assay [1]; in assay [2]; against Aromatase) were 0.367 µM, 0.902 µM and greater than 25 µM, respectively.

Regarding `Fc1ccc(-c2ccc(Cc3ccncc3)cc2)cc1F`, the results for the half-maximal inhibitory concentration (IC50) in assay [1], in assay [2] and in assay [3] were 0.273 µM, 4.74 µM and 0.598 µM, respectively.

In assay [3], `COc1ccc(-c2ccc(Cc3ccncc3)cc2)cc1F` yielded an IC50 of 3.34 µM.

Turning to `CC(C)(C)OC(=O)Nc1ccc(-c2ccc(Cc3ccncc3)cc2)cc1`, the midpoint of inhibition in assay [3], the IC50, lay at 1.37 µM.

Molecule `CC(C)(C)OC(=O)Nc1ccc(-c2ccc(Cc3ccncc3)cc2)cc1F` yielded an IC50 in assay [3] greater than 10 µM.

Consider `CC(C)(C)OC(=O)Nc1ccc(-c2ccc(Cc3ccncc3)cc2)cc1NC(=O)OC(C)(C)C`, for which, in assay [3], the IC50 was greater than 10 µM.

Consider `COc1ccc(-c2ccc(Cc3ccncc3)cc2)cc1NC(=O)OC(C)(C)C`, for which the 50% inhibitory concentration (IC50) in assay [3] is greater than 10 µM.

As for `c1cc(Cc2ccc(-c3ccsc3)cc2)ccn1`, the IC50 in assay [1] came to 0.331 µM; in assay [2], 0.415 µM; in assay [3], 0.647 µM.

On to `c1csc(-c2ccc(Cc3ccncc3)cc2)c1`, for which the IC50 in assay [1] was found to be 0.796 µM; in assay [2], 0.422 µM; in assay [3] it was 0.647 µM.

As to `c1cc(Cc2ccc(-c3ccc4[nH]ccc4c3)cc2)ccn1`, the values for the IC50 in assay [1], in assay [2] and in assay [3] were 0.231 µM, 0.469 µM and 0.76 µM, respectively.

For `COc1ccc2cc(-c3ccc(Cc4ccncc4)cc3)ccc2c1`, in assay [3], the 50% inhibitory concentration (IC50) came out at 2 µM.

On to `Oc1ccc2cc(-c3ccc(Cc4ccncc4)cc3)ccc2c1`, for which the IC50 in assay [1] is 1.13 µM; in assay [2], 0.627 µM; in assay [3], 0.438 µM; at Cytochrome P450 3A4, 1.14 µM.

For the molecule `CCC(c1ccc(-c2ccc(OC)cc2)cc1)c1cccnc1` (centres undefined), the concentration for half-maximal inhibition (IC50) in assay [3] was greater than 5 µM.

`CCC(c1ccncc1)c1ccc(-c2ccc(OC)cc2)cc1` (centres undefined) had a concentration for half-maximal inhibition (IC50) in assay [3] of 1.61 µM.

Regarding `Oc1ccc(-c2ccc(C(O)n3ccnc3)cc2)cc1` (centres undefined), the concentration for half-maximal inhibition (IC50) in assay [3] is greater than 5 µM.

In assay [3], `Oc1ccc(-c2ccc(Cc3cccnc3)cc2)cc1` registered an IC50 of 4.04 µM.

Take `Oc1ccc(-c2ccc(Cc3ccncc3)cc2)cc1`: the IC50 in assay [1] came to 0.341 µM; in assay [2] it was 0.251 µM; at Aromatase, 3.07 µM; in assay [3], 0.248 µM; on Cytochrome P450 3A4, 3.21 µM.

For the molecule `Nc1ccc(-c2ccc(Cc3ccncc3)cc2)cc1`, the IC50 was 0.406 µM in assay [1]; 0.522 µM in assay [2]; 24.5 µM on Aromatase; 0.408 µM in assay [3]; 2.45 µM at Cytochrome P450 3A4.

As to `CC(=O)Nc1ccc(-c2ccc(Cc3ccncc3)cc2)cc1`, the half-inhibitory concentration (IC50) in assay [3] is greater than 5 µM.

As to `CC(=O)Nc1cccc(-c2ccc(Cc3ccncc3)cc2)c1`, the results for the IC50 in assay [1], in assay [2] and in assay [3] were 0.567 µM, 0.307 µM and 0.876 µM, respectively.

In turn, `NC(=O)c1ccc(-c2ccc(Cc3ccncc3)cc2)cc1` came in with an IC50 in assay [3] of 1.79 µM.

`CCC(c1ccc(-c2ccc(OC)cc2)cc1)n1ccnc1` (centres undefined): in assay [3], the half-maximal inhibitory concentration (IC50) is greater than 5 µM.

On to `CC(C)(C(=O)c1cccnc1)c1cccnc1` [METYRAPONE], for which the half-maximal inhibitory concentration (IC50) in assay [3] is greater than 10 µM.
